Compound activity (PubChem)
APOBEC3A inh: blocks human APOBEC3A ssDNA deamination | 330,000 tested, 0.41% active | recombinant A3A, FAM/TAMRA ssDNA deamination fluorescence | P31941 | AID 493011 | inhibition, % at 20 µM;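 active = at least 40% inhibition at 20 µM here, with at most 30% in a related deaminase screen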;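 note: plate controls were A3A with DMSO for no effect and wells lacking A3A enzyme for full effect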
APOBEC3G inh: inhibitors of human APOBEC3G DNA deaminase | Q9HC16 | AID 493012 | inhibition, % at 20 µM | 330,000 tested, 0.28% active | recombinant A3G, ssDNA deamination FAM/TAMRA fluorescence;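 active = inhibition of at least 40% at 20 µM, with no more than 30% in the related APOBEC3A deaminase screen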;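 note: plate controls were DMSO wells with A3G for no effect and wells lacking A3G enzyme for full effect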
FN deposition inh: fibronectin deposition inhibition. 350,000 tested, 0.086% active. AH1F fibroblasts, Alexa488-fibronectin deposition fluorescence, overnight. inhibition, % at 12.6 µM;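 active = mean inhibition across replicates of 30% or more, regardless of how many single replicates reach that level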;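 note: positive control wells lacked labelled fibronectin entirely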
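Schedule: 1 h cell adhesion before compound, then overnight fibronectin incubation; test system: AH1F fibroblast monolayer depositing Alexa488-labelled fibronectin into matrix; quantity: 10000 AH1F cells per well; probe or stimulus: fluorescent fibronectin at 24 nM final; signal: fluorescence, ex 485 nm, em 525 nm; evaluation: percent inhibition as loss of matrix-bound fibronectin fluorescence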
ABHD5-PLIN5 inh: ABHD5-PLIN5 protein interaction inhibition; Split G. princeps luciferase complementation, luminescence, 4 h; inhibition, % at 4 µM; 360,000 tested, 0.78% active;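 active = inhibition above the mean inhibition across every tested compound plus 3 SD, cut at about 22% in these data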;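 note: 0% = DMSO only wells and the 100% control is not disclosed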
ABHD5-PLIN5 conf: confirmation of human ABHD5-PLIN5 interaction inhibitors | inhibition, % at 4 µM | biochemical ABHD5-PLIN5 interaction, luminescence | AID 651612 | shares compounds with ABHD5-PLIN5 inh | 2,200 tested, 67% active; in the data active = inhibition above about 23%;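 note: 0% = DMSO vehicle wells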
HNF4 counter: HNF4 split-luciferase signal hit, counter-screen. shares compounds with ABHD5-PLIN5 inh. 2,200 tested, 77% active. inhibition, % at 4 µM. HNF4 dimerization, luminescence, biochemical;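 active = mean inhibition across replicate wells exceeding the computed hit threshold, cut at about 13% in these data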;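 note: light from luciferase halves that rejoin when HNF4 fusion proteins dimerize; 0% = DMSO only wells and the 100% control is not given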
* marks the source's active call; other numbers are inactive results; nt = no result given. Sampled rows, rich in hits. Any-hit rate of the full collection: about 1.2%.

SMILES	APOBEC3A inh	APOBEC3G inh	FN deposition inh	ABHD5-PLIN5 inh	ABHD5-PLIN5 conf	HNF4 counter
CCCC(=O)NC1=C(Cl)C(=O)c2ccccc2C1=O	nt	nt	0.7	47.7*	63.8*	101.3*
N#C/C(=C/c1ccc(N2CCOCC2)o1)C(=O)NC1CCCCC1	-1.5	-14.0	4.0	27.4*	13.2	33.7*
CCOC(=O)c1c(NC(=O)/C=C/C(=O)O)sc(C)c1-c1ccc(C(C)(C)C)cc1	5.6	-10.5	5.3	34.7*	71.3*	27.2*
CCC1(C)Cc2c(C#N)c(N)sc(=S)c2CO1 (configuration not stated)	-1.1	17.0	12.5	-10.8	nt	nt
C[C@@H]1COCc2cn(nn2)CC[C@@H](Cc2ccccc2)C(=O)N1	nt	nt	-5.7	nt	nt	nt
COc1cc(C(C[N+](=O)[O-])c2c(C)[nH]c3ccccc23)ccc1O (configuration not stated)	-2.5	-2.8	10.6	1.6	nt	nt
ClC(Cl)(c1nnnn1-c1ccccc1)c1nnnn1-c1ccccc1	nt	nt	-1.2	87.0*	74.1*	102.7*
O=C(Nc1ccccc1)C1=C(c2ccccc2)S(=O)(=O)CCS1(=O)=O	nt	nt	17.8	87.6*	99.9*	108.5*
C[C@@H]1CN([C@H](C)CO)S(=O)(=O)c2ccc(C3=CCCC3)cc2O[C@@H]1CN(C)C(=O)c1cnccn1	nt	nt	-1.4	nt	nt	nt
C[C@H](O)C#Cc1cnc2c(c1)C(=O)N([C@@H](C)CO)C[C@H](C)[C@H](CN(C)CC1CCCCC1)O2	nt	nt	-3.1	nt	nt	nt
C#CCOCCOCCOCCNc1nc(N2CCN(C(=O)CCCCCCCCCCNC(=O)Cn3cc(C[C@@H](C)O)nn3)CC2)nc(N2CCN(C(=O)CCCCCCCCCCNC(=O)[C@@H]([C@H](C)O)n3cc(C)nn3)CC2)n1	-1.6	-2.3	nt	97.1*	7.7	-7.3
CCC(=O)N1C[C@H](C)[C@H](OC)CN(C)C(=O)c2ccc(NC(=O)COC)cc2OC[C@H]1C	nt	nt	0.5	nt	nt	nt
Oc1ccccc1C1=Nc2ccccc2N=C(c2ccco2)C1	-0.4	-2.3	1.4	-0.9	nt	nt
O=C1/C(=C/c2ccncc2)CCc2ccccc21	0.0	-2.0	-4.5	34.4*	62.3*	59.0*
O=C(c1ccccc1)N1CC[C@@H]2[C@@H](CO)Nc3ccc(C#Cc4cccc(F)c4)cc3[C@@H]21	nt	nt	-0.9	nt	nt	nt
COC1=C(OC)C(=O)C(Sc2ccc3ccccc3c2)=CC1=O	nt	nt	0.0	81.0*	72.1*	103.8*
Cc1ccc2c(c1)/C(=C/c1ccc(F)cc1)C(=O)N2	2.8	1.2	11.4	34.2*	45.4*	35.6*
C[C@H]1CN([C@@H](C)CO)C(=O)c2cc(C3=CCCCC3)cnc2O[C@@H]1CN(C)C(=O)c1ccccc1	nt	nt	-15.7	nt	nt	nt
COc1cccc(F)c1C(C[N+](=O)[O-])c1c(N)n(C)c(=O)n(C)c1=O (configuration not stated)	-0.1	-1.5	4.5	31.3*	29.8*	67.6*
CCN(CC)c1ccc(C(=C2C=CC(=[N+](CC)CC)C=C2)c2ccccc2)cc1	nt	nt	37.7*	97.8*	102.5*	109.4*
Cc1c(C(=O)N(Cc2ccco2)Cc2cccs2)oc2ccccc12	1.1	2.6	-1.7	28.1*	19.5	14.5*
Clc1ccc(-c2nc3ccc(Cl)cn3c2Cc2cccc(Cl)c2)cc1	nt	nt	-6.8	-4.0	nt	nt
O=S(=O)(Cc1ccccc1)N1CC2(C1)[C@@H](c1ccccc1)[C@H](CO)N2CC1CC1	nt	nt	-5.6	nt	nt	nt
CCOC(=O)Nc1ccc2c(c1)N(C(=O)CCN(CC)CC)c1ccccc1S2=O (configuration not stated)	-2.5	-1.1	-0.8	23.2*	20.6	77.5*
Cc1cccc(N=C2NC(=O)/C(=C/C=C/c3ccco3)S2)c1	nt	nt	-4.1	24.5*	47.9*	34.0*
SMILES	APOBEC3A inh	APOBEC3G inh	FN deposition inh	ABHD5-PLIN5 inh	ABHD5-PLIN5 conf	HNF4 counter
CCNC(=O)C[C@@H]1CC[C@H]2[C@H](COc3ccc(NC(=O)C4CCOCC4)cc3C(=O)N2C)O1	nt	nt	-4.1	nt	nt	nt
CCC(C)NC(=O)Nc1ccc2c(c1)N(C)C(=O)c1ccccc1S2 (configuration not stated)	-3.3	-7.2	-2.2	46.2*	60.2*	-0.1
CCNC(=O)Nc1ccc2c(c1)C(=O)N(C)[C@H]1CC[C@H](CC(=O)NCCN3CCCC3)O[C@@H]1CO2	nt	nt	-7.3	nt	nt	nt
C[C@@H]1CN([C@H](C)CO)C(=O)CCCn2cc(nn2)CO[C@@H]1CN(C)C(=O)Nc1ccccc1C(F)(F)F	nt	nt	-4.5	nt	nt	nt
O=C(O)C[C@H]1CC[C@@H](NC(=O)CCN2CCCCC2)[C@@H](CO)O1	nt	nt	-3.1	nt	nt	nt
O=C(C[n+]1cccc(CNC(=O)c2ccc(OC(F)F)cc2)c1)Nc1ccccc1Cl	2.7	-2.0	-1.5	5.4	nt	nt
CCCC(=O)Nc1nnc(S(=O)(=O)N(C)Cc2ccco2)s1	-5.2	-7.3	nt	41.4*	30.4*	55.7*
C[C@@H]1CN([C@@H](C)CO)C(=O)c2cc(NS(=O)(=O)c3ccc(F)cc3)ccc2O[C@H]1CN(C)Cc1ccc2c(c1)OCO2	nt	nt	-8.7	nt	nt	nt
C[C@@H]1CN(C)C(=O)Cc2cc(NS(C)(=O)=O)ccc2O[C@H]1CN(C)C	nt	nt	-14.0	nt	nt	nt
Cc1cc(Br)ccc1NC(=O)CN(C)C(=O)CNC(=O)Cc1ccccc1	0.1	-7.7	-5.5	3.8	nt	nt
COc1ccc(-c2ccc3c(c2)[C@@H]2[C@@H](CCN2C(=O)NC2CCCC2)[C@H](CO)N3C)cc1	nt	nt	0.4	nt	nt	nt
Cc1cccc(C)c1NC(=O)C(C1CC1)n1c(=O)c(-c2ccco2)nc2ccccc21 (configuration not stated)	nt	nt	-11.3	61.4*	43.5*	24.7*
Cc1cccc(C)c1NC(=O)C(c1ccncc1)n1c(=O)c(-c2ccco2)nc2ccccc21 (configuration not stated)	nt	nt	-13.7	56.4*	22.7*	12.1
CCOC(=O)C1(C(=O)OCC)COC(=O)C1CN1Cc2cc3ccccc3nc2C1 (configuration not stated)	nt	nt	2.7	46.3*	29.2*	88.6*
Cc1ccc(/C=C2/NC(=O)N(Cc3ccc(Br)cc3)C2=O)o1	3.6	-0.4	-3.1	54.9*	63.2*	93.0*
CCS(=O)(=O)c1ncc(Cl)c(C(=O)Nc2ccccc2OC)n1	0.0	-1.4	7.2	8.3	nt	nt
O=C(Nc1ccc2c(c1)[C@H]1C[C@@H](CC(=O)N3CCc4ccccc4C3)O[C@H](CO)[C@H]1O2)C1CCC1	nt	nt	1.8	nt	nt	nt
CC(=O)N1N=C(c2cccs2)CC1c1ccc(Br)cc1 (configuration not stated)	-0.6	-3.2	-4.1	-1.6	nt	nt
